The values that follow come from ChEMBL document CHEMBL1123282, “Antiinflammatory activity of substituted 6-hydroxypyrimido[2,1-f]purine-2,4,8(1H,3H,9H)-triones. Atypical nonsteroidal antiinflammatory agents” (J Med Chem, 1986).

For assay [1], the system named is Rattus norvegicus. The experiment in a line: Antiinflammatory activity on the development of collagen II arthritis in rats, measured based on animals positive for arthritis by the presence of paw edema. Type of assay: functional. The method in brief: (§1)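 Rats immunised with bovine articular-cartilage type II collagen (dissolved in 0.01 M AcOH for 24 h at 4 °C, dialysed against saline) mixed in equal volume with incomplete Freund's adjuvant. Paws were examined weekly for 7 weeks. An animal counted as arthritic at Δ paw volume ≥8.0 (injected paw) or ≥4.0 (noninjected paw). Bone lesions were scored on lateral-projection foot radiographs. 16 rats/group.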

In assay [2] the target is Cyclooxygenase (Rattus norvegicus) (UniProt P35355+Q63921). Description: In vitro inhibitory activity against Prostaglandin G/H synthase in rat neutrophils at a dose of 50 uM.
For assay [3], the system named is Rattus norvegicus. The experiment in a line: In vivo antiinflammatory activity against rats by RPAR(reverse passive Arthus reaction) synovitis method. Type of assay: functional. Further details: concentration or dose not given beside the values. The method in brief: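 Lewis rats, oral drug or placebo 1 h before iv BSA (2.28 mg in saline), then intraarticular rabbit anti-BSA (0.54 mg) into one knee and saline into the other, under light anesthesia. Second oral dose at 3 h; the total of both doses is the calculated dose. About 17 h after induction, subpatellar tissue with synovium is excised and weighed. Response is antibody-minus-saline knee weight, tested by analysis of variance.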

Assay [4] relates to Rattus norvegicus. Description: Compound was tested in vivo against chronic adjuvant arthritic rat by prophylactic inhibition 2 degree paw. Relative potency with respect to (8-Benzyl-5-hydroxy-1,3-dimethyl-6-propyl-1H,8H-1,3,4b,8,9-pentaaza-fluorene-2,4,7-trione). Type of assay: functional.
Assay [5] deals with Rattus norvegicus. Description: Compound was tested for gastric Ulcerogenic effect in rats, activity expressed as lesion length at a dose of 30 mg/kg.
The species entered for assay [6] is Rattus norvegicus. Description: Antiinflammatory activity on the development of collagen II arthritis in rats, measured based on animals positive for arthritis by the presence of bone lesions. Type of assay: functional. The method in brief: as §1
Assay [7] addresses T1, Polyunsaturated fatty acid 5-lipoxygenase (Rattus norvegicus) (UniProt P12527).
T1 sequence (whole entry): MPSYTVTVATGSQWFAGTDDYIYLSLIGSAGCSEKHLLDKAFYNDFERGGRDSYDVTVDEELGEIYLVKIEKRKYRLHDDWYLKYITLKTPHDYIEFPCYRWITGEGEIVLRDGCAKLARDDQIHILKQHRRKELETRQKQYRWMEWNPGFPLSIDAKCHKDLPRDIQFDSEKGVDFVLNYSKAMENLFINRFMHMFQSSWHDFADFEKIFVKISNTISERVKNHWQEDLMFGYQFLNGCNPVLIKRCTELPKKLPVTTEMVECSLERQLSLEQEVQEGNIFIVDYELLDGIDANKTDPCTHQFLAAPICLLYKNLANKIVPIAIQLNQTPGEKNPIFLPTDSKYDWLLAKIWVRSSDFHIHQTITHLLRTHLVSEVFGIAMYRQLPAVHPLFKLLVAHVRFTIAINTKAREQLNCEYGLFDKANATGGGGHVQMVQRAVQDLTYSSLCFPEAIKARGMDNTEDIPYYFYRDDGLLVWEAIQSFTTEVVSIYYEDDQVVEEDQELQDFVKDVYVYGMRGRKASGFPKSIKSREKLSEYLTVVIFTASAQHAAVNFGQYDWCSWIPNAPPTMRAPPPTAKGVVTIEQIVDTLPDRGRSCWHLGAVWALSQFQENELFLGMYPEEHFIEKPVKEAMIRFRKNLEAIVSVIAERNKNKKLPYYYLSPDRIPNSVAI
Description: In vitro inhibitory activity against Lipoxygenase in rat neutrophils at a dose of 50 uM. The method in brief:
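Neutrophils come from the 4 h pleural exudate of male Wistar-Lewis rats given iv BSA plus intrapleural rabbit anti-BSA IgG. Cells are washed, red cells lysed with NH4Cl, and resuspended at about 5×10^6 cells/0.1 mL in Tris pH 7.4 with NaCl and 1 mM CaCl2. Cells are preincubated with compound 4 min at room temperature.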

Assay [8] deals with Rattus norvegicus. The experiment in a line: Compound was tested for gastric Ulcerogenic effect in rats, activity expressed as lesion length at a dose of 10 mg/kg.
Assay [9] relates to Rattus norvegicus. The experiment in a line: Tested in vivo for antiinflammatory activity against chronic adjuvant arthritic rat by prophylactic inhibition 2 degree paw after peroral administration of 9 mg/kg of dose. The assay is classed as functional. The following applies: route oral. The method in brief: (§2)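 Prophylactic regimen, rats. Adjuvant is heat-killed Mycobacterium tuberculosis ground to a fine powder in paraffin oil (6 mg/mL); 0.1 mL is injected into the left hind paw. Oral drug is given 1 h before adjuvant challenge, then for 21 consecutive days; controls receive methyl cellulose. Left (1°) and right (2°) hind paw volumes are measured by plethysmograph.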

The subject of assay [10] is Rattus norvegicus. The experiment in a line: Compound was tested for intestinal Ulcerogenic effect in rats at a dose of 100 mg/kg. The assay is classed as functional. The method in brief: (§3)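 Normal fed rats were gavaged once daily for three consecutive days at 10–300 mg/kg and killed 24 h after the last dose. Intestines were examined for ulcers, recording incidence per group of 8 and a lesion score (±SE).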

The subject of assay [11] is Rattus norvegicus. The experiment in a line: Compound was tested in vivo for antiinflammatory activity against chronic adjuvant arthritic rat by therapeutic inhibition 2 degree paw after peroral administration of 10 mg/kg of dose. The following applies: route oral. The assay is classed as functional.
In assay [12] the test system is Rattus norvegicus. Description: Tested in vivo for antiinflammatory activity against chronic adjuvant arthritic rat by prophylactic inhibition 1 degree paw after peroral administration of 9 mg/kg of dose. Type of assay: functional. The following applies: route oral. The method in brief:
as §2

The subject of assay [13] is Rattus norvegicus. Description: Compound was tested for intestinal Ulcerogenic effect in rats, activity expressed as ulcer incidence at a dose of 100 mg/kg. Type of assay: functional. The method in brief: as §3
The test system of assay [14] is Rattus norvegicus. Description: Antiinflammatory activity against collagen II arthritis in rats, activity % inhibition in noninjected paw edema. Type of assay: functional. Further details: concentration or dose not given beside the values. The method in brief:
as §1

Assay [15] is filed under the species Rattus norvegicus. Description: Antiinflammatory activity by immune response to collagen II antigen in rats antibody titer was determined by passive hemagglutinination. Type of assay: functional. The method in brief:
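In rats with bovine type II collagen/incomplete Freund's adjuvant arthritis, the antibody response to collagen II was titred by passive hemagglutination. The delayed-type hypersensitivity component, ear thickness 24 h after intrapinna antigen, was read at day 21.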

Assay [16] deals with Rattus norvegicus. Description: Compound was tested in vivo for antiinflammatory activity against chronic adjuvant arthritic rat by prophylactic inhibition 2 degree paw after peroral administration of 36 mg/kg of dose. The following applies: po.
The test system of assay [17] is Rattus norvegicus. The experiment in a line: Antiinflammatory activity against collagen II arthritis in rats, activity% inhibition in injected paw edema. The assay is classed as functional. Also noted: concentration or dose not given beside the values. The method in brief:
as §1

For assay [18], the system named is Rattus norvegicus. Description: Compound was tested in vivo for antiinflammatory activity against chronic adjuvant arthritic rat by prophylactic inhibition 2 degree paw after peroral administration of 18 mg/kg of dose. Conditions: po.

Several values for one entry are separate records, joined by “and”; a condition that tells them apart may be missing. Equal entries are not always repeated.

Broadly, the inhibition is how much of the control response was suppressed. For orientation: Inhibition means the change of the read-out against control, counted positive when it falls. In general, inhibition in vivo refers to the relative decrease from the control value, in per cent. Take `CC(C)=CCc1c(O)n(Cc2ccccc2)c2nc3c(c(=O)n(C)c(=O)n3C)n2c1=O`: the Positive turned out to be 46.7% in the assay on Rattus norvegicus [1] and 40% in the assay filed under Rattus norvegicus [6]. Also, the inhibition was 92% in [2]; 17% and 22% in assay [7]. Also, the Inhibition in the assay with Rattus norvegicus [3] is 26%; in the assay on Rattus norvegicus [14], 10.1%. Further, the Relative potency in the assay with Rattus norvegicus [4] is 3.1 and 4.3. Also, the Length with Rattus norvegicus [5] and in the assay with Rattus norvegicus [8] was 0 mm rat-1 throughout. Besides, the inhibition in vivo at 9 mg/kg in the assay on Rattus norvegicus [9] turned out to be 76%; in the assay on Rattus norvegicus [12], 30%. Moreover, the Ulcer incidence with Rattus norvegicus [10] and with Rattus norvegicus [13] was 1 number/group each time. Besides, in the assay on Rattus norvegicus [11], the inhibition in vivo at 10 mg/kg turned out to be 70%. Besides, in the assay filed under Rattus norvegicus [15], the Antibody titer amounted to 10.9.
Consider `CC(C)=CCc1c(O)n(Cc2ccc(F)cc2)c2nc3c(c(=O)n(C)c(=O)n3C)n2c1=O`, for which the Positive was determined as 21.4% in the assay on Rattus norvegicus [1] and 14.3% in the assay filed under Rattus norvegicus [6]. Also, the inhibition is 93% in assay [2]; 21% and 22% in assay [7]. In addition, in the assay with Rattus norvegicus [16], the inhibition in vivo at 36 mg/kg came out at 69%. Also, the values for the Inhibition with Rattus norvegicus [3], in the assay with Rattus norvegicus [17] and in the assay on Rattus norvegicus [14] were 29%, 53.9% and 80.6%, respectively. For the same compound, the Relative potency in the assay on Rattus norvegicus [4] came out at 4.8. The inhibition in vivo at 9 mg/kg in the assay on Rattus norvegicus [9] came to 35%; in the assay with Rattus norvegicus [12] it was 22%. Also, the inhibition in vivo at 10 mg/kg in the assay on Rattus norvegicus [11] came to 67%. In addition, the inhibition in vivo at 18 mg/kg in the assay on Rattus norvegicus [18] was determined as 69%. Further, in the assay filed under Rattus norvegicus [15], the Antibody titer amounted to 8.4.
For the compound `CCCc1c(O)n(Cc2ccc(F)cc2)c2nc3c(c(=O)n(C)c(=O)n3C)n2c1=O`, the figures for the Positive in the assay with Rattus norvegicus [1] and in the assay filed under Rattus norvegicus [6] were 31.3% and 18.8%, respectively. The inhibition in assay [2] is 36%; in assay [7] it was 0% and 8%. The inhibition in vivo at 36 mg/kg with Rattus norvegicus [16] turned out to be 67%. In addition, the Inhibition was determined as 53% with Rattus norvegicus [3], 38.2% with Rattus norvegicus [17] and 54.9% in the assay on Rattus norvegicus [14]. Moreover, in the assay with Rattus norvegicus [4], the Relative potency was 1.2. In addition, the Length in the assay with Rattus norvegicus [5] and with Rattus norvegicus [8] was 0 mm rat-1 in each case. The inhibition in vivo at 9 mg/kg was 49% with Rattus norvegicus [9] and 42% with Rattus norvegicus [12]. Besides, the Ulcer incidence in the assay with Rattus norvegicus [10] and in the assay on Rattus norvegicus [13] was 0 number/group each time. Further, the inhibition in vivo at 18 mg/kg with Rattus norvegicus [18] is 49%. In the assay filed under Rattus norvegicus [15], this compound gave an Antibody titer of 6.6.
